Measurements as given in ChEMBL document CHEMBL1137753, “Insecticidal heterolignans--tubuline polymerization inhibitors with activity against chewing pests” (Bioorg Med Chem, 2009).
Active and inactive are the calls of the source.

Legend:
Type in all cases: functional, organism-based
[1] = system: Spodoptera frugiperda; assay: Insecticidal activity against Spodoptera frugiperda larvae in disk of maize leaf treated as spray
[2] = system: Phaedon cochleariae; assay: Insecticidal activity against Phaedon cochleariae larvae in disk of Chinese cabbage leaf treated as spray
[3] = system: Phaedon cochleariae; assay: Insecticidal activity against Phaedon cochleariae larvae in disk of Chinese cabbage leaf at 500 g/ha treated as spray
How it was run: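 This was sprayed on Chinese cabbage leaf disks. Once dry, disks were infested with mustard beetle larvae and mortality was scored after a set time. "+" denotes ≥80% larvae killed; n.a. denotes none killed.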

Row | Compound | Activity [1] | Activity [2] | Activity [3]
1 | COc1cc(OC)cc(C2C3=C(COC3=O)Nc3cc(OC(F)(F)F)ccc32)c1 (centres undefined) | inactive | inactive | 
2 | CC1(c2cccc(Cl)c2)C2=C(COC2=O)Nc2ccc(Cl)cc21 (centres undefined) | inactive | inactive | 
3 | COc1cc(C2C3=C(CNC3=O)Nc3cc4c(cc32)OCO4)cc(OC)c1OC (centres undefined) | inactive |  | Active
4 | COc1cc(OC)cc(C2C3=C(CN(C(=O)OC(C)(C)C)C3=O)Nc3cc4c(cc32)OCO4)c1 (centres undefined) | inactive | inactive | 
5 | COc1cc(OC)cc(C2C3=C(COC3=O)Nc3cc4c(cc32)OC(F)(F)O4)c1 (centres undefined) | inactive |  | Active
6 | COc1cc(OC)cc(C2C3=C(COC3=O)Nc3cc(O)ccc32)c1 (centres undefined) | inactive | inactive | 
7 | COc1cc(OC)cc(C2C3=C(Nc4cc5c(cc42)OCO5)C(C)(C)COC3=O)c1 (centres undefined) | inactive | inactive | 
8 | COc1cc(OC)cc(C2C3=C(COC3=O)Nc3cc(OCc4ccccc4)ccc32)c1 (centres undefined) | inactive | inactive | 
9 | O=C1OCC2=C1C(c1cccc(Cl)c1Cl)c1cc3c(cc1N2)OCO3 (centres undefined) | inactive | inactive | 
10 | CC1(C)CS(=O)(=O)C2=C1Nc1cc3c(cc1C2c1cccc(Cl)c1)OCO3 (centres undefined) | inactive | inactive | 
11 | COc1cc(OC)cc(C2C3=C(COC3=O)Nc3cc(OC)c(Cl)cc32)c1 (centres undefined) | inactive | inactive | 
12 | COc1cc(C2C3=C(CN(C(=O)OC(C)(C)C)C3=O)Nc3cc4c(cc32)OCO4)cc(OC)c1OC (centres undefined) | inactive | inactive | 
13 | COc1cc(OC)cc(C2C3=C(Nc4cc5c(cc42)OCO5)C(C)(C)ON(C)C3=O)c1 (centres undefined) | inactive | inactive | 
14 | O=C1OCC2=C1C(c1ccc3c(c1)OC(F)(F)O3)c1cc3c(cc1N2)OCO3 (centres undefined) | inactive | inactive | 
15 | CC1(C)OS(=O)(=O)C2=C1Nc1cc3c(cc1C2c1cccc(Cl)c1)OCO3 (centres undefined) | inactive |  | Active
16 | COc1cc(OC)cc(C2C3=C(COC3=O)Nc3c(OC)ccc(OC)c32)c1 (centres undefined) | inactive | inactive | 
17 | COc1cc(OC)cc(C2C3=C(COC3=O)Nc3cc(OC)c(OC)c(OC)c32)c1 (centres undefined) | inactive | inactive | 
18 | O=S1(=O)CCC2=C1C(c1cccc(Cl)c1)c1cc3c(cc1N2)OCO3 (centres undefined) | inactive | inactive | 
19 | O=C1OCC2=C1C(c1ccc(Cl)cc1)c1cc3c(cc1N2)OCO3 (centres undefined) | inactive | inactive | 
20 | COc1cc(OC)cc(C2C3=C(Nc4cc5c(cc42)OCO5)C(C)(C)COS3(=O)=O)c1 (centres undefined) | inactive | inactive | 
21 | COc1cc2c(cc1OC)N(C)C1=C(C(=O)OC1)C2c1cc(OC)c(OC)c(OC)c1 (centres undefined) | inactive | inactive | 
22 | O=C1OCC2=C1C(c1cccc(Br)c1)c1cc3c(cc1O2)OCO3 (centres undefined) | inactive | inactive | 
23 | O=C1OCC2=C1C(c1cccc(Cl)c1)c1cc(Cl)ccc1N2 (centres undefined) | inactive | inactive | 
24 | CC1(C)NC(=O)C2=C1Nc1cc3c(cc1C2c1cccc(Cl)c1)OCO3 (centres undefined) | inactive |  | Active

Row | Compound | Activity [1] | Activity [2] | Activity [3]
25 | O=C1OCC2=C1C(c1ccc(F)c(Br)c1)c1cc3c(cc1N2)OCO3 (centres undefined) |  |  | Active
26 | CC(C)(C)OC(=O)N1CC2=C(C1=O)C(c1cccc(Cl)c1)c1cc3c(cc1N2)OCO3 (centres undefined) | inactive |  | 
27 | COc1cc(OC)cc(C2C3=C(COC3=O)Nc3c(C)cc(C)cc32)c1 (centres undefined) | inactive | inactive | 
28 | O=C1CCCC2=C1C(c1cccc(Cl)c1)c1cc3c(cc1N2)OCO3 (centres undefined) | inactive | inactive | 
29 | Clc1cccc(C2C3=C(CCCC3)Nc3cc4c(cc32)OCO4)c1 (centres undefined) | inactive | inactive | 
30 | COc1cc(OC)cc(C2C3=C(COC3=O)Nc3cc(C)c(C)cc32)c1 (centres undefined) | inactive | inactive | 
31 | COc1cc(OC)cc(C2C3=C(COC3=O)Nc3cc(C)cc(C)c32)c1 (centres undefined) | inactive | inactive | 
32 | O=C1OCC2=C1C(c1cc(Cl)ccc1Cl)c1cc3c(cc1N2)OCO3 (centres undefined) | inactive | inactive | 
33 | O=C1OCC2=C1C(c1cc(Cl)cc(Cl)c1)c1cc3c(cc1O2)OCO3 (centres undefined) | inactive | inactive | 
34 | COc1cc(OC)cc(C2C3=C(COC3=O)Oc3c2ccc(OC)c3OC)c1 (centres undefined) | inactive | inactive | 
35 | O=C1OCC2=C1C(c1cccc(OCCO)c1)c1cc3c(cc1N2)OCO3 (centres undefined) |  | inactive | 
36 | O=C1OC2(CCCC2)C2=C1C(c1cccc(Cl)c1)c1cc3c(cc1N2)OCO3 (centres undefined) | inactive |  | Active
37 | COc1cc(OC)cc(C2C3=C(CN(C(C)C)C3=O)Nc3cc4c(cc32)OCO4)c1 (centres undefined) | inactive | inactive | 
38 | COc1cc2c(cc1OC)C(c1cc(OC)c(OC)c(OC)c1)C1=C(O)OCC1=N2 (centres undefined) | inactive | inactive | 
39 | CC1(C)OC(=O)C2=C1Nc1cc3c(cc1C2c1cccc(Cl)c1)OCO3 (centres undefined) | inactive |  | Active
40 | COc1cc(OC)cc(C2C3=C(COC3=O)Nc3cc(-c4ccccc4)ccc32)c1 (centres undefined) | inactive | inactive | 
41 | COc1cc(OC)cc(C2C3=C(COC3=O)Nc3ccc(OC(C)C)cc32)c1 (centres undefined) | inactive | inactive | 
42 | CCN1C2=C(C(=O)OC2)C(c2cc(OC)cc(OC)c2)c2cc(OC)c(OC)cc21 (centres undefined) | inactive | inactive | 
43 | O=C1C2=C(C(=O)C1c1ccccc1)C(c1cccc(Cl)c1)c1cc3c(cc1N2)OCO3 (centres undefined) | inactive | inactive | 
44 | COc1cc(OC)cc(C2C3=C(COC3=O)Nc3cc(C(C)(C)C)ccc32)c1 (centres undefined) | inactive | inactive | 
45 | O=C1OC2(CCCCC2)C2=C1C(c1cccc(Cl)c1)c1cc3c(cc1N2)OCO3 (centres undefined) | inactive | inactive | 
46 | COc1ccc2c(c1)OC1=C(C(=O)OC1)C2c1cccc(Cl)c1 (centres undefined) | inactive | inactive | 
47 | COc1cc(OC)cc(C2(C)C3=C(COC3=O)Nc3cc4c(cc32)OCO4)c1 (centres undefined) | inactive | inactive | 
48 | COc1cc(OC)cc(C2C3=C(Nc4cc5c(cc42)OCO5)C(C)(C)NC3=O)c1 (centres undefined) | inactive | inactive | 

Row | Compound | Activity [1] | Activity [2] | Activity [3]
49 | O=C1OCC2=C1C(c1cccc(OC(F)(F)F)c1)c1cc3c(cc1O2)OCO3 (centres undefined) | inactive | inactive | 
50 | COc1cc(C2C3=C(COC3=O)Nc3cc(Cl)ccc32)cc(OC)c1OC (centres undefined) | inactive | inactive | 
51 | COc1ccc(C2C3=C(O)OCC3=Nc3cc4c(cc32)OCO4)cc1 (centres undefined) | inactive | inactive | 
52 | COc1cc(OC)cc(C2C3=C(COC3=O)Nc3cc(Oc4ccccc4)ccc32)c1 (centres undefined) | inactive | inactive | 
53 | CCOc1cc2c(cc1OCC)C(c1cc(OC)cc(OC)c1)C1=C(COC1=O)N2 (centres undefined) | inactive | inactive | 
54 | O=C1OCC2=C1C(c1cc(Cl)cc(Cl)c1Cl)c1cc3c(cc1N2)OCO3 (centres undefined) | inactive | inactive | 
55 | Cc1ccc2c(c1)N(C)C1=C(C(=O)OC1)C2c1ccc(Cl)cc1 (centres undefined) | inactive | inactive | 
56 | CC1(C)COS(=O)(=O)C2=C1Nc1cc3c(cc1C2c1cccc(Cl)c1)OCO3 (centres undefined) | inactive |  | Active
57 | Clc1cccc(C2C3=C(CCC3)Nc3cc4c(cc32)OCO4)c1 (centres undefined) | inactive | inactive | 
58 | COc1cc(OC)cc(C2C3=C(COC3=O)Nc3cc(C)ccc32)c1 (centres undefined) |  |  | Active
59 | COc1cc(OC)cc(C2C3=C(COC3=O)Oc3cc(OC)ccc32)c1 (centres undefined) | inactive | inactive | 
60 | CC1(C)CC(=O)C2=C(C1)Nc1cc3c(cc1C2c1cccc(Cl)c1)OCO3 (centres undefined) | inactive | inactive | 
61 | O=C1OCC2=C1C(c1cccc(OC(F)F)c1)c1cc3c(cc1O2)OCO3 (centres undefined) | inactive | inactive | 
62 | COc1cc(OC)cc(C2C3=C(CNC3=O)Nc3cc4c(cc32)OCO4)c1 (centres undefined) | inactive |  | Active
63 | COc1cc(OC)cc(C2C3=C(Nc4cc5c(cc42)OCO5)C(C)(CC(C)C)NC3=O)c1 (centres undefined) | inactive | inactive | 
64 | O=C1OCC2=C1C(c1cccc(Cl)c1)c1cc3c(cc1O2)OCO3 (centres undefined) | inactive | inactive | 
65 | COc1cc(OC)cc(C2C3=C(COC3=O)Nc3cc(OC(F)F)c(OC(F)F)cc32)c1 (centres undefined) | inactive | inactive | 
66 | OC1=C2C(=Nc3cc4c(cc3C2c2ccccc2)OCO4)CO1 (centres undefined) |  | inactive | 
67 | COc1cc(OC)cc(C2C3=C(COC3=O)Nc3cc(OCc4ccccc4)c(Br)cc32)c1 (centres undefined) | inactive | inactive | 
68 | COc1cccc(C2C3=C(COC3=O)Nc3cc4c(cc32)OCO4)c1OC (centres undefined) | inactive | inactive | 
69 | O=S1(=O)CCCC2=C1C(c1cccc(Cl)c1)c1cc3c(cc1N2)OCO3 (centres undefined) | inactive | inactive | 
70 | COc1cc(C2C3=C(COC3=O)Oc3cc4c(cc32)OCO4)cc(Br)c1OC (centres undefined) | inactive |  | Active
71 | COc1cc(OC)cc(C2C3=C(CCCC3=O)Nc3cc4c(cc32)OCO4)c1 (centres undefined) | inactive | inactive | 
72 | COc1cc(C2(C)C3=C(COC3=O)Nc3cc(Cl)ccc32)cc(OC)c1OC (centres undefined) | inactive | inactive | 
